Data as given in ChEMBL document CHEMBL3286200, “Design and green synthesis of 2-(diarylalkyl)aminobenzothiazole derivatives and their dual activities as angiotensin converting enzyme inhibitors and calcium channel blockers” (Eur J Med Chem, 2014).
Active and inactive are the calls of the source. No cut-off for these calls is given here.

Organism: Rattus norvegicus
Test: Inhibition of voltage-dependent calcium channel in Sprague-Dawley rat thoracic aorta assessed as inhibition of CaCl2-induced contraction at […] by isometric force transducer
Assay type: tissue-based
Method in brief: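 Isolated rat aortic rings hung on steel hooks in a water-jacketed organ bath of oxygenated KHB at 37 °C. Resting tension 1 g, equilibration about 30 min. Rings precontracted with […], with buffer changed every 15 min. Tissue preincubated with test agent, then cumulative calcium concentration–response curve (10^-3 to 10^-1 M) recorded as isometric tension.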
For COC(=O)C1=C(C)NC(C)=C(C(=O)OC)C1c1ccccc1[N+](=O)[O-], the inhibition was “Active”.

Molecular target: T1, Angiotensin-converting enzyme (Oryctolagus cuniculus) (UniProt P12822)
T1 sequence (whole entry): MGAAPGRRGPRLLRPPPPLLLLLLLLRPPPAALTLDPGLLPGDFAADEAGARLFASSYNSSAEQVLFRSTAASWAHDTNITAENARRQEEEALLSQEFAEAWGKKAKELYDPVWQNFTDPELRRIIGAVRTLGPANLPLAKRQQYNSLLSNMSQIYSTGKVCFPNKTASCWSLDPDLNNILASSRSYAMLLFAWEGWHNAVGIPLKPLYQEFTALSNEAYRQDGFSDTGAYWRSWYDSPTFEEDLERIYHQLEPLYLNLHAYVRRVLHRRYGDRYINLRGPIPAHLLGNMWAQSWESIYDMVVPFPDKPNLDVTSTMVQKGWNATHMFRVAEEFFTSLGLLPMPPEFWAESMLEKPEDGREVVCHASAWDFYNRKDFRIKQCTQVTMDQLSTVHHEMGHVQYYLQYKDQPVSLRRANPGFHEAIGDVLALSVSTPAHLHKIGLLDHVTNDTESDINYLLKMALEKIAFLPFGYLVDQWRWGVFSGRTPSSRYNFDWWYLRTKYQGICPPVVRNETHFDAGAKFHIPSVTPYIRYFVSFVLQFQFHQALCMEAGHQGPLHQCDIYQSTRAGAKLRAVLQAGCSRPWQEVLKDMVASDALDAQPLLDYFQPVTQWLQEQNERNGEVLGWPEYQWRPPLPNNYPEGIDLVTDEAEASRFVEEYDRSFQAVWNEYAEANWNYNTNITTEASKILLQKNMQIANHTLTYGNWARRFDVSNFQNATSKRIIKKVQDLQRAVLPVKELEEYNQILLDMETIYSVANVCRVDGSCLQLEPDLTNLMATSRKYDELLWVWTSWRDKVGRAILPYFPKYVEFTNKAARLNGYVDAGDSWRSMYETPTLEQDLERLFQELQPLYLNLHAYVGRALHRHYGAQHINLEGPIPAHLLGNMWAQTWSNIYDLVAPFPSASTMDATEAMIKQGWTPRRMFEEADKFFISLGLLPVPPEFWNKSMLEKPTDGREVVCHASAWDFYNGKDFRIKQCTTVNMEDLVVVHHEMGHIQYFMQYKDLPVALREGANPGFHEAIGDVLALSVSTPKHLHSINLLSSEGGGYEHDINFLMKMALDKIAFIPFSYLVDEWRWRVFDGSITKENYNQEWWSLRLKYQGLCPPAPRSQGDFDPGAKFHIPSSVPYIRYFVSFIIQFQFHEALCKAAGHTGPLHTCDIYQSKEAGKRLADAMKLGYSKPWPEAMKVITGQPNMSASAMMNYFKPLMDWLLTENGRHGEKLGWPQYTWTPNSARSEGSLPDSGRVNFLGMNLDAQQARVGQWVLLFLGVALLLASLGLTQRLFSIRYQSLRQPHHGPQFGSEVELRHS
Test: Inhibition of rabbit lung ACE assessed as inhibition of hippuryl-histidyl-leucine substrate hydrolysis at 1 uM pretreated for 10 mins followed by addition of 5 mM HHL substrate for 30 mins measured as hippuric acid release
Method in brief: (§1)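 Reaction started with […] of 5 mM HHL; released hippuric acid read as yellow colour at 410 nm. Inhibition% = 100 − (T/C)×100; IC50 from percentage-inhibition versus concentration curves.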
COc1ccc(C(Nc2nc3ccccc3s2)c2c(O)ccc3ccccc23)cc1 (stereo not given) gave an inhibition of 61.8%. For COc1ccc(C(Nc2nc3c(Cl)cccc3s2)c2c(O)ccc3ccccc23)cc1 (stereo not given), the inhibition was 80.1%.

Molecular target: T2, Angiotensin-converting enzyme (Oryctolagus cuniculus, UniProt P12822)
T2 sequence (P12822 whole entry): T1 sequence (whole entry)
Test: Inhibition of rabbit lung ACE assessed as inhibition of hippuryl-histidyl-leucine substrate hydrolysis pretreated for 10 mins followed by addition of 5 mM HHL substrate for 30 mins measured as hippuric acid release
Method in brief: as §1
Work on O=C(/C=C/c1ccc(O)c(O)c1)c1ccc(O)cc1O [BUTEIN] yielded an IC50 of 730000 nM. Work on COc1ccc(C(Nc2nc3ccccc3s2)c2c(O)ccc3ccccc23)cc1 (stereo not given) yielded an IC50 of 837 nM. In the case of COc1ccc(C(Nc2nc3c(Cl)cccc3s2)c2c(O)ccc3ccccc23)cc1 (stereo not given), the IC50 is reported as 607 nM.

Organism: Rattus norvegicus
Test: (§2) Inhibition of voltage-dependent calcium channel in Sprague-Dawley rat thoracic aorta assessed as inhibition of CaCl2-induced contraction by isometric force transducer
Assay type: tissue-based
Method in brief: (§3)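 Rat aortic rings held at 37 °C in 25 mL oxygenated KHB in an organ bath, under 1 g resting tension, equilibrated about 30 min. Isometric tension recorded by force transducer. Initial contraction with phenylephrine 1 mM, buffer changed every 15 min. After preincubation with test agent, a cumulative calcium concentration-response curve (10^-3 to 10^-1 M) was recorded.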
In the case of COc1cc(C(Nc2nc3ccccc3s2)c2c(O)ccc3ccccc23)cc(OC)c1OC (stereo not given), the inhibition is reported as “Dose-dependent effect”. In the case of Oc1ccc2ccccc2c1C(Nc1nc2ccccc2s1)c1ccc2ccccc2c1 (stereo not given), the inhibition is reported as “Dose-dependent effect”. For Oc1ccc2ccccc2c1C(Nc1nc2c(Cl)cccc2s1)c1ccccc1 (stereo not given), the inhibition was “Dose-dependent effect”. With CN(C)c1ccc(C(Nc2nc3c(Cl)cccc3s2)c2c(O)ccc3ccccc23)cc1 (stereo not given) the inhibition was “Dose-dependent effect”. In the case of N#Cc1ccc(C(Nc2nc3ccccc3s2)c2c(O)ccc3ccccc23)cc1 (stereo not given), the inhibition is reported as “Dose-dependent effect”. With Oc1ccc2ccccc2c1C(Nc1nc2c(Cl)cccc2s1)c1cccc(Cl)c1 (stereo not given) the inhibition was “Dose-dependent effect”. For COc1cc(C(Nc2nc3c(Cl)cccc3s2)c2c(O)ccc3ccccc23)cc(OC)c1OC (stereo not given), the inhibition was “Dose-dependent effect”. With Oc1ccc2ccccc2c1C(Nc1nc2c(Cl)cccc2s1)c1ccc(Cl)c(Cl)c1 (stereo not given) the inhibition was “Dose-dependent effect”. For Oc1ccc2ccccc2c1C(Nc1nc2ccccc2s1)c1ccccc1Cl (stereo not given), the inhibition was “Dose-dependent effect”. With CC(c1ccccc1)C(Nc1nc2ccccc2s1)c1c(O)ccc2ccccc12 (stereo not given) the inhibition was “Dose-dependent effect”. For Oc1ccc2ccccc2c1C(Nc1nc2ccccc2s1)c1ccc(Cl)cc1 (stereo not given), the inhibition was “Dose-dependent effect”. For Oc1ccc2ccccc2c1C(Nc1nc2ccccc2s1)c1cccc(Oc2ccccc2)c1 (stereo not given), the inhibition was “Dose-dependent effect”. In the case of Oc1ccc2ccccc2c1C(Nc1nc2c(Cl)cccc2s1)c1ccc(F)cc1 (stereo not given), the inhibition is reported as “Dose-dependent effect”. For Oc1ccc2ccccc2c1C(Nc1nc2ccccc2s1)c1cc(F)ccc1Br (stereo not given), the inhibition was “Dose-dependent effect”. With COc1ccc(C(Nc2nc3ccccc3s2)c2c(O)ccc3ccccc23)c(OC)c1 (stereo not given) the inhibition was “Dose-dependent effect”. In the case of Oc1ccc2ccccc2c1C(Nc1nc2ccc(Cl)cc2s1)c1ccc(Br)cc1 (stereo not given), the inhibition is reported as “Dose-dependent effect”. In the case of Oc1ccc2ccccc2c1C(Nc1nc2ccccc2s1)c1ccc(C(F)(F)F)cc1 (stereo not given), the inhibition is reported as “Dose-dependent effect”. For Oc1ccc2ccccc2c1C(Nc1nc2ccccc2s1)c1cccc(Br)c1 (stereo not given), the inhibition was “Dose-dependent effect”. For CN(C)c1ccc(C(Nc2nc3ccccc3s2)c2c(O)ccc3ccccc23)cc1 (stereo not given), the inhibition was “Dose-dependent effect”. In the case of Oc1ccc2ccccc2c1C(Nc1nc2ccccc2s1)c1ccc(F)c(F)c1 (stereo not given), the inhibition is reported as “Dose-dependent effect”. For Oc1ccc2ccccc2c1C(Nc1nc2c(Cl)cccc2s1)c1cccc(Oc2ccccc2)c1 (stereo not given), the inhibition was “Dose-dependent effect”. With Oc1ccc2ccccc2c1C(Nc1nc2ccccc2s1)c1ccc(Cl)c(Cl)c1 (stereo not given) the inhibition was “Dose-dependent effect”. For Cc1ccc(C(Nc2nc3ccc(Cl)cc3s2)c2c(O)ccc3ccccc23)cc1 (stereo not given), the inhibition was “Dose-dependent effect”. In the case of Oc1ccc2ccccc2c1C(Nc1nc2ccccc2s1)c1cccc(Cl)c1Cl (stereo not given), the inhibition is reported as “Dose-dependent effect”. With Oc1ccc2ccccc2c1C(Nc1nc2ccc(Cl)cc2s1)c1ccccc1 (stereo not given) the inhibition was “Dose-dependent effect”. With COc1ccc(C(Nc2nc3ccccc3s2)c2c(O)ccc3ccccc23)cc1 (stereo not given) the inhibition was “Dose-dependent effect”. In the case of CC(C)c1ccc(C(Nc2nc3ccccc3s2)c2c(O)ccc3ccccc23)cc1 (stereo not given), the inhibition is reported as “Dose-dependent effect”. In the case of COc1ccc(C(Nc2nc3c(Cl)cccc3s2)c2c(O)ccc3ccccc23)cc1 (stereo not given), the inhibition is reported as “Dose-dependent effect”. In the case of Oc1ccc2ccccc2c1C(Nc1nc2c(Cl)cccc2s1)c1ccc(Br)cc1 (stereo not given), the inhibition is reported as “Dose-dependent effect”. With Oc1ccc2ccccc2c1C(Nc1nc2ccccc2s1)c1cccc(Cl)c1 (stereo not given) the inhibition was “Dose-dependent effect”. With Oc1ccc2ccccc2c1C(Nc1nc2ccc(Cl)cc2s1)c1ccc(Cl)c(Cl)c1 (stereo not given) the inhibition was “Dose-dependent effect”. In the case of Cc1ccc(C(Nc2nc3c(Cl)cccc3s2)c2c(O)ccc3ccccc23)cc1 (stereo not given), the inhibition is reported as “Dose-dependent effect”. For Oc1ccc2ccccc2c1C(Nc1nc2ccccc2s1)c1ccc(F)cc1 (stereo not given), the inhibition was “Dose-dependent effect”. For Oc1ccc2ccccc2c1C(Nc1nc2c(Cl)cccc2s1)c1ccc(Cl)cc1Cl (stereo not given), the inhibition was “Dose-dependent effect”. For Cc1ccc(C(Nc2nc3ccccc3s2)c2c(O)ccc3ccccc23)cc1 (stereo not given), the inhibition was “Dose-dependent effect”. For COc1ccc(C(Nc2nc3ccccc3s2)c2c(O)ccc3ccccc23)cc1OC (stereo not given), the inhibition was “Dose-dependent effect”. In the case of Oc1ccc2ccccc2c1C(Nc1nc2ccccc2s1)c1ccccc1 (stereo not given), the inhibition is reported as “Dose-dependent effect”. With Oc1ccc2ccccc2c1C(Nc1nc2ccccc2s1)c1ccc(Br)cc1 (stereo not given) the inhibition was “Dose-dependent effect”. With Oc1ccc2ccccc2c1C(Nc1nc2c(Cl)cccc2s1)c1ccc2ccccc2c1 (stereo not given) the inhibition was “Dose-dependent effect”. In the case of Cc1cccc2sc(NC(c3ccc(Cl)c(Cl)c3)c3c(O)ccc4ccccc34)nc12 (stereo not given), the inhibition is reported as “Dose-dependent effect”. For Oc1ccc2ccccc2c1C(Nc1nc2ccccc2s1)c1cccc(F)c1 (stereo not given), the inhibition was “Dose-dependent effect”. For Oc1ccc2ccccc2c1C(Nc1nc2ccccc2s1)c1ccc(Cl)cc1Cl (stereo not given), the inhibition was “Dose-dependent effect”.

Test system: not listed separately
Test: as §2
Assay type: tissue-based
Method in brief: as §3
COc1ccc(C(Nc2nc3ccccc3s2)c2c(O)ccc3ccccc23)cc1 (stereo not given) gave an IC50 of 3000 nM. In the case of COc1ccc(C(Nc2nc3c(Cl)cccc3s2)c2c(O)ccc3ccccc23)cc1 (stereo not given), the IC50 is reported as 50000 nM.
